Assays:
Rattus norvegicus [1] = test: Efficiency of the chelator [(net iron excretion ) / (total iron binding capacity of chelator)] to induce iron clearance in rat at a peroral dose of 150 umol/kg.; format: functional
Method in brief: (§1)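 Male Sprague–Dawley rats (~400 g) had bile-duct cannulation under ip pentobarbital. Chelator in 40% Cremophor RH-40/water was given at 150 µmol/kg, po or sc. Bile was collected at 3-h intervals for 24 h and urine every 24 h; iron was measured in both. Net iron = treated minus control excretion, divided by the theoretical 2:1 ligand–iron binding capacity, as a percent.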

Rattus norvegicus [2] = test: Efficiency of the chelator [(net iron excretion ) / (total iron binding capacity of chelator)] to induce iron clearance in rat at a subcutaneous dose of 150 uMol/kg.; format: functional; method in brief: as §1
Rattus norvegicus [3] = test: Efficiency of the chelator [(net iron excretion ) / (total iron binding capacity of chelator)] to induce iron clearance in rat at a peroral dose of 150 uMol/kg.; format: functional; method in brief: as §1
Rattus norvegicus [4] = test: Chronic toxicity in rats administered by gavage at a dose of 384 [uMol/kg/day] X 10 days, measured as number of deaths. Activity value is 0/5 (All histopathologies normal; well tolerated for 10-day test period); format: organism-based; details: in vivo, po, 240 h
[5] = log P value measured in TRIS buffer at a pH 7.4.; format: physicochemical
Method in brief: (§2)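 Shake-flask octanol/50 mM TRIS buffer pH 7.4 at 24 °C, with 3–5 min mixing and 1–24 h settling. Phase concentrations were read by UV spectrometry. Values are distribution coefficients uncorrected for partial ionization of the acids.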

Monkey [6] = test: Efficiency of the chelator [(net iron excretion ) / (total iron binding capacity of chelator)] to induce iron clearance in monkey at a peroral dose of 150 uMol/kg.; format: functional, Cercopithecidae
Method in brief: (§3)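 Capuchin (Cebus apella) monkeys were iron-loaded with 2–3 iron dextran iv infusions to about 500 mg Fe/kg, then rested at least 60 days. Chelator was given po in 40% Cremophor RH-40/water. Feces and urine were collected every 24 h, from 4 days pre-dose to 5 days post-dose, and iron was measured by flame AAS. Efficiency = (2-day post-dose iron − mean 4-day baseline) / theoretical output for a 2:1 ligand–iron complex, as a percent.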

[7] = Octanol-water apparent distribution coefficient measured in TRIS buffer at a pH 7.4.; format: physicochemical; method in brief: as §2
Monkey [8] = test: Efficiency of the chelator [(net iron excretion ) / (total iron binding capacity of chelator)] to induce iron clearance in monkey at a peroral dose of 75 umol/kg.
Monkey [9] = test: Efficiency of the chelator [(net iron excretion ) / (total iron binding capacity of chelator)] to induce iron clearance in monkey at a peroral dose of 300 uMol/kg.; format: functional, Cercopithecidae; method in brief: as §3
Rattus norvegicus [10] = test: Chronic toxicity in 5 rats administered by gavage at a dose of 384 [uMol/kg/day] X 10 days, measured as number of deaths. Activity value is 0/5 (All histopathologies normal; well tolerated for 10-day test period); format: organism-based; details: in vivo, po, 240 h
Rattus norvegicus [11] = test: Chronic toxicity in 5 rats administered by gavage at a dose of 384 [uMol/kg/day] X 10 days, measured as number of deaths. Activity value is 5/5.; format: organism-based; details: in vivo, po, 240 h
Rattus norvegicus [12] = test: Chronic toxicity in 5 rats administered by gavage at a dose of 384 [uMol/kg/day] X 10 days, measured as number of deaths. Activity value is 5/5; format: organism-based; details: in vivo, po, 240 h

## O=C(O)C1CN=C(c2ccccc2O)N1 (centres undefined)
Rattus norvegicus [1]
  Efficiency: <0.5%
Rattus norvegicus [2]
  Efficiency: <0.5%

## COc1cccc(C2=N[C@@H](C(=O)O)CS2)c1O
Rattus norvegicus [1]
  Efficiency: 0.9%
Rattus norvegicus [2]
  Efficiency: 0.5%

## O=C(O)[C@H]1CSC(Cc2ccccc2O)=N1
Rattus norvegicus [1]
  Efficiency: <0.5%
Rattus norvegicus [2]
  Efficiency: <0.5%

## O=C(O)C[C@H]1CSC(c2ccccc2O)=N1
Rattus norvegicus [1]
  Efficiency: <0.5%

## O=C(O)CC[C@H]1CSC(c2ccccc2O)=N1
Rattus norvegicus [1]
  Efficiency: <0.5%

## O=C(O)c1ccc(C2=N[C@@H](C(=O)O)CS2)c(O)c1
Rattus norvegicus [1]
  Efficiency: <0.5%
Rattus norvegicus [2]
  Efficiency: <0.5%

## O=C(O)[C@H]1CSC(c2cccc(O)c2O)=N1
Rattus norvegicus [3]
  Efficiency: <0.5%
Rattus norvegicus [2]
  Efficiency: <0.5%

## O=C(O)[C@H]1CSC(c2ccc(O)cc2O)=N1
Rattus norvegicus [4]
  No. of deaths: well tolerated for 10-day test period
[5]
  logD: -1.2
Rattus norvegicus [3]
  Efficiency: 2.4%
Monkey [6]
  Efficiency: 4.2%
[7]
  K app: 0.063

## O=C(O)[C@@H]1CSC(c2nc3ccccc3cc2O)=N1
Rattus norvegicus [1]
  Efficiency: 12.3%
Monkey [8]
  Efficiency: <0.5%

## O=C(O)[C@H]1CSC(c2ncccc2O)=N1
[5]
  logD: -1.87
Monkey [6]
  Efficiency: 4.8%
Rattus norvegicus [1]
  Efficiency: 2.4%
Monkey [9]
  Efficiency: 8%
[7]
  K app: 0.013
Rattus norvegicus [10]
  No. of deaths: well tolerated for 10-day test period

## O=C(O)[C@H]1CSC(c2nc3ccccc3cc2O)=N1
Monkey [6]
  Efficiency: 3.5%
Rattus norvegicus [1]
  Efficiency: 5.9%

## O=C(O)[C@H]1CSC(c2ccccc2O)=N1
[5]
  logD: -0.93
Rattus norvegicus [11]
  No. of deaths: Number of deaths 5/5
Rattus norvegicus [1]
  Efficiency: 1.4%
Monkey [9]
  Efficiency: 12.4%
[7]
  K app: 0.12

## Cc1ccc(O)c(C2=NC(C(=O)O)CC2)c1.Cl (centres undefined)
Rattus norvegicus [1]
  Efficiency: <0.5%
Rattus norvegicus [2]
  Efficiency: <0.5%

## C[C@]1(C(=O)O)CSC(c2ncccc2O)=N1 [DESFERRITHIOCIN]
[5]
  logD: -1.77
Monkey [6]
  Efficiency: 16.1%
Rattus norvegicus [1]
  Efficiency: 5.5%
Rattus norvegicus [12]
  No. of deaths: Number of deaths 5/5
[7]
  K app: 0.017
